Reference: ChEMBL document CHEMBL1938255, “Novel 1-hydroxypiperazine-2,6-diones as new leads in the inhibition of metalloproteinases” (J Med Chem, 2011)
pIC50: −log10 of the molar value.

What was measured:
Stromelysin-1 = Stromelysin-1 (Homo sapiens, UniProt P08254); test: Inhibition of MMP3 using Mca-Arg-Pro-Lys-Pro-Val-Glu-Nva-Trp-Arg-Lys(Dnp)-NH2 as substrate preincubated for 4 hrs measured every 15 secs for 20 mins by fluorescence analysis
In short: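 Pro-MMP3 activated with trypsin 5 μg/mL, 30 min, 37 °C, then soybean trypsin inhibitor 62 μg/mL. Enzyme at 5 nM final was incubated 4 h at 25 °C with seven inhibitor concentrations in Tris 50 mM pH 7.5, NaCl 150 mM, CaCl2 10 mM, Brij 35 0.05%, DMSO 1%.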

Neutrophil collagenase = Neutrophil collagenase (Homo sapiens, UniProt P22894); test: Inhibition of human recombinant MMP8 using Mca-Lys-Pro-Leu-Gly-Leu-Dap(Dnp)-Ala-Arg-NH2 as substrate preincubated for 4 hrs measured every 15 secs for 20 mins by fluorescence analysis
In short: (§1)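 The proenzymes were activated with 2 mM APMA for 1 h at 37 °C. Final enzyme was 0.5 nM for MMP2 and 1.5 nM for MMP8. Each was incubated 4 h at 25 °C with seven inhibitor concentrations in pH 7.5 Tris/NaCl/CaCl2/Brij 35/1% DMSO buffer. With 2 μM substrate, fluorescence (325/395 nm) was read every 15 s for 20 min. IC50 came from fractional initial velocity; mean of three independent runs.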

[1] = target: Matrix metalloproteinase-16 (Homo sapiens, UniProt P51512); test: Inhibition of human recombinant MMP16 using Mca-Lys-Pro-Leu-Gly-Leu-Dap(Dnp)-Ala-Arg-NH2 as substrate preincubated for 4 hrs measured every 15 secs for 20 mins by fluorescence analysis
In short: (§2)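 Catalytic domains of MMP14 (1.0 nM final) and MMP16 (15 nM), and TACE (7.5 nM), were incubated 4 h at 25 °C with seven inhibitor concentrations. Buffer was Tris 50 mM pH 7.5, NaCl 150 mM, CaCl2 10 mM, Brij 35 0.05%, DMSO 1%. Substrate 2 μM final; hydrolysis read at 325/395 nm every 15 s for 20 min. IC50 from Vi/Vo = 1/(1+[I]/IC50); mean of three experiments.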

[2] = Stability in D2O assessed as compound decomposition at pD 2 after 24 hrs by NMR spectroscopy; format: physicochemical; conditions: pH 2, read-out: Drug metabolism
[3] = target: Disintegrin and metalloproteinase domain-containing protein 17 (Homo sapiens, UniProt P78536); test: Inhibition of TACE using Mca-Lys-Pro-Leu-Gly-Leu-Dap(Dnp)-Ala-Arg-NH2 as substrate preincubated for 4 hrs measured every 15 secs for 20 mins by fluorescence analysis; in short: as §2
[4] = target: 72 kDa type IV collagenase (Homo sapiens, UniProt P08253); test: Inhibition of human recombinant MMP2 using Mca-Lys-Pro-Leu-Gly-Leu-Dap(Dnp)-Ala-Arg-NH2 as substrate preincubated for 4 hrs measured every 15 secs for 20 mins by fluorescence analysis; in short: as §1
[5] = target: Matrix metalloproteinase-9 (Homo sapiens, UniProt P14780); test: Inhibition of human recombinant MMP9 using Mca-Lys-Pro-Leu-Gly-Leu-Dap(Dnp)-Ala-Arg-NH2 as substrate preincubated for 4 hrs measured every 15 secs for 20 mins by fluorescence analysis
In short: (§3)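 APMA activation at 1 mM, 1 h, 37 °C. Final enzyme was 0.3 nM for MMP13 and 1.3 nM for MMP9. Enzyme and inhibitor (seven concentrations) were incubated 4 h at 25 °C in Tris 50 mM pH 7.5 buffer with 150 mM NaCl, 10 mM CaCl2, 0.05% Brij 35, 1% DMSO. Substrate 2 μM final, ex 325/em 395 nm, every 15 s over 20 min. IC50 via Vi/Vo = 1/(1+[I]/IC50); three experiments averaged.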

[6] = Stability in D2O assessed as compound decomposition at pD 7 after 24 hrs by NMR spectroscopy; format: physicochemical; conditions: pH 7, read-out: Drug metabolism
Matrilysin = target: T1, Matrilysin (Homo sapiens, UniProt P09237); test: Inhibition of MMP7 using Mca-Lys-Pro-Leu-Gly-Leu-Dap(Dnp)-Ala-Arg-NH2 as substrate preincubated for 4 hrs measured every 15 secs for 20 mins by fluorescence analysis
T1 sequence (P09237 whole entry): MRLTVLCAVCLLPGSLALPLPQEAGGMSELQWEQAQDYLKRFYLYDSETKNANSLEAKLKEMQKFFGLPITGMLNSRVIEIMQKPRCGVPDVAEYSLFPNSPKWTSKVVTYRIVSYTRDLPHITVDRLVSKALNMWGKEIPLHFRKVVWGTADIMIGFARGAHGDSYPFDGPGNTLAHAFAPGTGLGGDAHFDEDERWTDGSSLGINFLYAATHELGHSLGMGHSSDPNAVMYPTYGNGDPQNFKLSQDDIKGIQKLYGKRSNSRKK
In short: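 Pro-MMP7 activated with 3.3 mM APMA, 2 h, 37 °C, then used at 1.3 nM final. Enzyme was preincubated with seven inhibitor concentrations for 4 h at 25 °C in pH 7.5 Tris buffer with NaCl, CaCl2, Brij 35 and 1% DMSO. Fluorogenic substrate 2 μM final; fluorescence (325/395 nm) recorded every 15 s for 20 min. IC50 from initial-velocity ratio; mean of three experiments.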

[7] = Stability in D2O assessed as compound decomposition at pD 2 after 48 hrs by NMR spectroscopy; format: physicochemical; conditions: pH 2, read-out: Drug metabolism
Collagenase 3 = Collagenase 3 (Homo sapiens, UniProt P45452); test: Inhibition of MMP13 using Mca-Lys-Pro-Leu-Gly-Leu-Dap(Dnp)-Ala-Arg-NH2 as substrate preincubated for 4 hrs measured every 15 secs for 20 mins by fluorescence analysis; in short: as §3
[8] = Stability in D2O assessed as compound decomposition at pD 2 after 5 days by NMR spectroscopy; format: physicochemical; conditions: pH 2, read-out: Drug metabolism
[9] = Stability in D2O assessed as compound decomposition at pD 7 after 3 days by NMR spectroscopy; format: physicochemical; conditions: pH 7, read-out: Drug metabolism
[10] = Stability in D2O assessed as compound decomposition at pD 7 after 5 days by NMR spectroscopy; format: physicochemical; conditions: pH 7, read-out: Drug metabolism
Interstitial collagenase = target: T2, Interstitial collagenase (Homo sapiens, UniProt P03956); test: Inhibition of MMP1 using Mca-Lys-Pro-Leu-Gly-Leu-Dap(Dnp)-Ala-Arg-NH2 as substrate preincubated for 4 hrs measured every 15 secs for 20 mins by fluorescence analysis
T2 sequence (P03956 whole entry): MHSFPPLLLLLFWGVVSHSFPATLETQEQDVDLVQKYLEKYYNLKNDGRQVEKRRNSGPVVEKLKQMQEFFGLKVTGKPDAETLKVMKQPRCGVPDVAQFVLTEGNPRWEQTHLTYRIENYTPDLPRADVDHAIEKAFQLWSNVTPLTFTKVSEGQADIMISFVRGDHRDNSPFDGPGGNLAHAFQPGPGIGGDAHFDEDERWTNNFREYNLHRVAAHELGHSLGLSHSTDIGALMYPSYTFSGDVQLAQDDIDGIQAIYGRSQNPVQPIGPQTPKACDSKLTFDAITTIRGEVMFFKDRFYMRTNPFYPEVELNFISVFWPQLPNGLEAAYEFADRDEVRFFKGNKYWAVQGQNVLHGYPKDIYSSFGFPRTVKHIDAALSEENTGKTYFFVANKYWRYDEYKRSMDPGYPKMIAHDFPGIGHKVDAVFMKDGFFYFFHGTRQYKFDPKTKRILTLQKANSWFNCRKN
In short: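 Pro-MMP1 activated with 2 mM APMA, 2 h, 37 °C. Enzyme at 2.0 nM final was preincubated 4 h at 25 °C with inhibitor at seven concentrations in Tris 50 mM pH 7.5, NaCl 150 mM, CaCl2 10 mM, Brij 35 0.05%, DMSO 1%. Substrate was 2 μM final, read ex 325/em 395 nm every 15 s for 20 min. IC50 from Vi/Vo = 1/(1+[I]/IC50); mean of three experiments.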

[11] = Stability in D2O assessed as compound decomposition at pD 7 after 20 days by NMR spectroscopy; format: physicochemical; conditions: pH 7, read-out: Drug metabolism
[12] = target: Macrophage metalloelastase (Homo sapiens, UniProt P39900); test: Inhibition of MMP12 using Mca-Lys-Pro-Leu-Gly-Leu-Dap(Dnp)-Ala-Arg-NH2 as substrate preincubated for 4 hrs measured every 15 secs for 20 mins by fluorescence analysis
In short: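 Pro-MMP12 was autoactivated for 30 h at 37 °C in assay buffer (Tris 50 mM pH 7.5, NaCl 150 mM, CaCl2 10 mM, Brij 35 0.05%, DMSO 1%). Enzyme at 1.0 nM final was incubated 4 h at 25 °C with seven inhibitor concentrations. Substrate 2 μM final, fluorescence ex 325/em 395 nm every 15 s for 20 min. IC50 via initial-velocity equation; mean of three experiments.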

[13] = target: Matrix metalloproteinase-14 (Homo sapiens, UniProt P50281); test: Inhibition of human recombinant MMP14 using Mca-Lys-Pro-Leu-Gly-Leu-Dap(Dnp)-Ala-Arg-NH2 as substrate preincubated for 4 hrs measured every 15 secs for 20 mins by fluorescence analysis; in short: as §2
[14] = Stability in D2O assessed as compound decomposition at pD 2 after 10 days by NMR spectroscopy; format: physicochemical; conditions: pH 2, read-out: Drug metabolism

Chain of Neutrophil collagenase (P22894 whole entry): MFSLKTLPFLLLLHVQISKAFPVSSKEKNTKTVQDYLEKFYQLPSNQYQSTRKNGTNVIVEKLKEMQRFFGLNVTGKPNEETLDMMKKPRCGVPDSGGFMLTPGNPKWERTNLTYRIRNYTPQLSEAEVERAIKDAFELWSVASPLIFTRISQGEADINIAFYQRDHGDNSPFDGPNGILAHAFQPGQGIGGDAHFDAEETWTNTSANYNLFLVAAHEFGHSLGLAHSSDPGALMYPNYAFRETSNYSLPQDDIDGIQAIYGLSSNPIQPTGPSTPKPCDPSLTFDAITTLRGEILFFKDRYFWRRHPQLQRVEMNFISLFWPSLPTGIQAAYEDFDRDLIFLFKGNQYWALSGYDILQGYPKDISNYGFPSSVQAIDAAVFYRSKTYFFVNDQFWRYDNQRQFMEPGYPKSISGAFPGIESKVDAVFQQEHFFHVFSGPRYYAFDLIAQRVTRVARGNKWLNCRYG
Chain of Macrophage metalloelastase (P39900 whole entry): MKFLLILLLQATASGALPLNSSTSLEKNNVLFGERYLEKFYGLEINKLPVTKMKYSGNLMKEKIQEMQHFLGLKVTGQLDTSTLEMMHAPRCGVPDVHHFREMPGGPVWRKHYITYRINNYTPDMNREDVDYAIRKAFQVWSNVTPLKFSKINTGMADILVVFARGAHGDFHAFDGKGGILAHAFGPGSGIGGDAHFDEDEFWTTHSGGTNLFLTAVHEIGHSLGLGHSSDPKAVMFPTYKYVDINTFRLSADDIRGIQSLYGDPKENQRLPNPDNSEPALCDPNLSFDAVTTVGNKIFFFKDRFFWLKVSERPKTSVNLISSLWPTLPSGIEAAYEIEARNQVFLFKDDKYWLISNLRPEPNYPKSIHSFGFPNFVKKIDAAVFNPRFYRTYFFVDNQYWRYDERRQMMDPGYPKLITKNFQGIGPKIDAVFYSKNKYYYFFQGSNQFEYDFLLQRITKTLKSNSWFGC
Chain of Disintegrin and metalloproteinase domain-containing protein 17 (P78536 whole entry, the tested form may be a part): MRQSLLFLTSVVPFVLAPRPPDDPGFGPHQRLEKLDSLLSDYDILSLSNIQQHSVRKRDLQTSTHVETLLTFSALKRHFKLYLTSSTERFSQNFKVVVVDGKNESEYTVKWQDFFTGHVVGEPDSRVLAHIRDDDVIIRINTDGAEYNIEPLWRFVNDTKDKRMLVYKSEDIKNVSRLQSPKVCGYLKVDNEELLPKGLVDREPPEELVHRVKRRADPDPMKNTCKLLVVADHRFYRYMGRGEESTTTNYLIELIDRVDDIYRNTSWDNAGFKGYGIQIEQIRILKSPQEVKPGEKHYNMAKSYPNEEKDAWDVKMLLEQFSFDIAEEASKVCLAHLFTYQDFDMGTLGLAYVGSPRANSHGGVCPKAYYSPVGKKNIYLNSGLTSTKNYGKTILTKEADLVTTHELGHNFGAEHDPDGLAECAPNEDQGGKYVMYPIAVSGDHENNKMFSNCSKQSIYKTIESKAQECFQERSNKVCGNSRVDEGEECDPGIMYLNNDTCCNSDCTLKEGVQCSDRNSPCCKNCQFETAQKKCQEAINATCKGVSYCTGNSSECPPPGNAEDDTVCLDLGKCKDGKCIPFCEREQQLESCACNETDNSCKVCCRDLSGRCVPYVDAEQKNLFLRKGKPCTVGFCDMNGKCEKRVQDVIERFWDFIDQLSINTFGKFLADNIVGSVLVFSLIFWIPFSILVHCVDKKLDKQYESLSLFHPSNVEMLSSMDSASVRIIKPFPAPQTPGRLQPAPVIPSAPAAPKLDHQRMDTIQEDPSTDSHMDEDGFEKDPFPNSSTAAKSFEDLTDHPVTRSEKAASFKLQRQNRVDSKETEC
Chain of 72 kDa type IV collagenase (P08253 whole entry): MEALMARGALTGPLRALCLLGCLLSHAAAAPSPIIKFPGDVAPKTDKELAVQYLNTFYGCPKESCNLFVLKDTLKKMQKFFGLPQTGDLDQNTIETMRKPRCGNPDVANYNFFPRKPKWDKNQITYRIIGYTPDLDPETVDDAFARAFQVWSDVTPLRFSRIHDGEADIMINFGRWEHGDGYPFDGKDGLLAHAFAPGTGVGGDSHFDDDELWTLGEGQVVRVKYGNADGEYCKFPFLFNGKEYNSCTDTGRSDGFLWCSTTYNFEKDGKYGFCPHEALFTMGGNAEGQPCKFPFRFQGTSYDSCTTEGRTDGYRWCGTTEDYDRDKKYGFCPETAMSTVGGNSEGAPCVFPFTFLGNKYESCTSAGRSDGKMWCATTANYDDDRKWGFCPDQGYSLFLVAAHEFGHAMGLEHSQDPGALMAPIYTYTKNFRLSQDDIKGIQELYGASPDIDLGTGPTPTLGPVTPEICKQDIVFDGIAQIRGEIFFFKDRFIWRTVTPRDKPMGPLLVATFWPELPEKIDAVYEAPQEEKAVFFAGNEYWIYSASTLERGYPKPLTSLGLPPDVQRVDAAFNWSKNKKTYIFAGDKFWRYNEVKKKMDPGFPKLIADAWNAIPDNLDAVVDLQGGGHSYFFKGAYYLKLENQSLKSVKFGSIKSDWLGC
Chain of Matrix metalloproteinase-16 (P51512 whole entry, the tested form may be a part): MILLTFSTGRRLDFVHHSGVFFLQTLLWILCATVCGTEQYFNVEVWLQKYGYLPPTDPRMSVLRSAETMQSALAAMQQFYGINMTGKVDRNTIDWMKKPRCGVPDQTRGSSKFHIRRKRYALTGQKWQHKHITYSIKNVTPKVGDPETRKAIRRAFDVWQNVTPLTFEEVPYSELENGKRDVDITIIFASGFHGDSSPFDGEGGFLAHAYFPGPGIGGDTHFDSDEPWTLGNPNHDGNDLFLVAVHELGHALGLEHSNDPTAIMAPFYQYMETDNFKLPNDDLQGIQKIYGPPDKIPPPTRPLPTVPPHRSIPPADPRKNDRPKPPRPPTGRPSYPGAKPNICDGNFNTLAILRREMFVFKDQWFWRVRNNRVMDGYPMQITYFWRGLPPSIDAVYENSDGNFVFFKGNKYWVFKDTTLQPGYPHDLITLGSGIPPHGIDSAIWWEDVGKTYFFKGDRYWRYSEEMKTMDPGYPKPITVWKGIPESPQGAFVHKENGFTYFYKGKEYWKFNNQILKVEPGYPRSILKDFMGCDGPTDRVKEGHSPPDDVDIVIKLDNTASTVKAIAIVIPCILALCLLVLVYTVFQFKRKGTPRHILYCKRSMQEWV
Chain of Stromelysin-1 (P08254 whole entry): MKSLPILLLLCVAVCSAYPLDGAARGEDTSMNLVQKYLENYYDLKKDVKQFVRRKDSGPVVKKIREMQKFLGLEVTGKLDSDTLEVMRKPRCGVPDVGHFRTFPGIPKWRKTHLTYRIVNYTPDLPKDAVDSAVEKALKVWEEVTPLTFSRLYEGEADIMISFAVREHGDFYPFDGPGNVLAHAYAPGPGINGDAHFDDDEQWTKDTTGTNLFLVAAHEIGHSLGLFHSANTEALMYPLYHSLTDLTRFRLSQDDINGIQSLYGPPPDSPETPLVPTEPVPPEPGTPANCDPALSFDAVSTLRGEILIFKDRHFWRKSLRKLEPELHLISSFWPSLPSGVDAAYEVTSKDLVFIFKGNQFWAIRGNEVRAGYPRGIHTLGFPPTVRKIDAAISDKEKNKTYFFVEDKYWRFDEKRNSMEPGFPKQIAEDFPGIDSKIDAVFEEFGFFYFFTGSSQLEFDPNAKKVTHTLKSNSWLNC
Chain of Matrix metalloproteinase-9 (P14780 whole entry): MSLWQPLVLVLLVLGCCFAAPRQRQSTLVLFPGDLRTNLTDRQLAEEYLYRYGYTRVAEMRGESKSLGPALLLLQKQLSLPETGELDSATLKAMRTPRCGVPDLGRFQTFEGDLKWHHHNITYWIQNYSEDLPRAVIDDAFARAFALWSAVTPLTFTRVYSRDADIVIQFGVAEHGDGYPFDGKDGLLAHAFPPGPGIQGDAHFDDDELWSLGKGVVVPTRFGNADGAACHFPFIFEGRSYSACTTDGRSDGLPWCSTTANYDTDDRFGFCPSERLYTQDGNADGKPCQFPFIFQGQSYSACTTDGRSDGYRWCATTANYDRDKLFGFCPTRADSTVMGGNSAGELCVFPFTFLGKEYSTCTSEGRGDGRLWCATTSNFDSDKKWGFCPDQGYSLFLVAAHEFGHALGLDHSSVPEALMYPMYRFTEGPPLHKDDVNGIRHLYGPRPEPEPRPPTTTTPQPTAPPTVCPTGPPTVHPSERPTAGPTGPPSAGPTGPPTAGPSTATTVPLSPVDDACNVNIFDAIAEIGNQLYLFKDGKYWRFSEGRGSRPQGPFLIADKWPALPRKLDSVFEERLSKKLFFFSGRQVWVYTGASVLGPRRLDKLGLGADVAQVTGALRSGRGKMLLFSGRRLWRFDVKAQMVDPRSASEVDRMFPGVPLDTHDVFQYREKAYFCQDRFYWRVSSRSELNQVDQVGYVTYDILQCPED

| Compound | pIC50 (Stromelysin-1) | pIC50 (Neutrophil collagenase) | pIC50 [1] | degraded at 24 h [2] | pIC50 [3] | pIC50 [4] | pIC50 [5] | degraded at 24 h [6] | pIC50 (Matrilysin) | degraded at 48 h [7] | pIC50 (Collagenase 3) | degraded at 120 h [8] | degraded at 72 h [9] | degraded at 120 h [10] | pIC50 (Interstitial collagenase) | degraded at 480 h [11] | pIC50 [12] | pIC50 [13] | degraded at 240 h [14] |
| --- | --- | --- | --- | --- | --- | --- | --- | --- | --- | --- | --- | --- | --- | --- | --- | --- | --- | --- | --- |
| COc1ccc(S(=O)(=O)N2CC(=O)N(O)C(=O)[C@H]2C(C)C)cc1 | 5.47 | 6.52 | 5.96 | < 1% | 4.48 | 5.92 | 6.16 | < 1% | 4.41 | 2% | 6.52 | 5% | 3% | 6% | 5.31 | 7% | 7.18 | 5.66 | 8% |
| CC(C)[C@@H]1C(=O)N(O)C(=O)CN1S(=O)(=O)c1ccc(-c2ccccc2)cc1 | 5.41 | 7.17 | 5.66 |  | 4.80 | 6.62 | 6.18 |  |  |  | 7.28 |  |  |  | 5.89 |  | 7.72 | 5.41 |  |
| COc1ccc(S(=O)(=O)N(Cc2cccnc2)[C@@H](C(=O)NO)C(C)C)cc1 [CGS-27023A] |  |  |  |  |  |  |  |  | 6.42 |  |  |  |  |  |  |  |  |  |  |

Other lines, results leading:

| pIC50 (Stromelysin-1) | pIC50 (Neutrophil collagenase) | pIC50 [1] | degraded at 24 h [2] | pIC50 [3] | pIC50 [4] | pIC50 [5] | degraded at 24 h [6] | pIC50 (Matrilysin) | degraded at 48 h [7] | pIC50 (Collagenase 3) | degraded at 120 h [8] | degraded at 72 h [9] | degraded at 120 h [10] | pIC50 (Interstitial collagenase) | degraded at 480 h [11] | pIC50 [12] | pIC50 [13] | degraded at 240 h [14] | Compound |
| --- | --- | --- | --- | --- | --- | --- | --- | --- | --- | --- | --- | --- | --- | --- | --- | --- | --- | --- | --- |
| 8.17 |  |  |  |  |  |  |  |  |  |  |  |  |  |  |  |  |  |  | CC(C)[C@H](C(=O)NO)N(CC(=O)O)S(=O)(=O)c1ccc(Oc2ccccc2)cc1 |
| 6.66 | 7.68 | 7.41 |  | 5.00 | 7.52 | 7.52 |  |  |  | 8.02 |  |  |  | 5.80 |  | 7.64 | 7.08 |  | CC(C)[C@@H]1C(=O)N(O)C(=O)CN1S(=O)(=O)c1ccc(Oc2ccccc2)cc1 |
